MC4R barr agon: MC4R agonists recruiting beta-arrestin, primary screen, cell-based, luminescence, agonist arm of biased-ligand search; 360,000 tested, 0.98% active; U2OS MC4R beta-arrestin complementation; percent of melanotan II response, DMSO zero; Melanocortin receptor 4 (Homo sapiens), P32245; activation, % at 8.9 µM;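 active means activation above a per-plate cutoff, the mean activation of sample wells on that plate plus 3 SD, cut at about 8% in these data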
Target sequence (P32245 whole entry, looked up): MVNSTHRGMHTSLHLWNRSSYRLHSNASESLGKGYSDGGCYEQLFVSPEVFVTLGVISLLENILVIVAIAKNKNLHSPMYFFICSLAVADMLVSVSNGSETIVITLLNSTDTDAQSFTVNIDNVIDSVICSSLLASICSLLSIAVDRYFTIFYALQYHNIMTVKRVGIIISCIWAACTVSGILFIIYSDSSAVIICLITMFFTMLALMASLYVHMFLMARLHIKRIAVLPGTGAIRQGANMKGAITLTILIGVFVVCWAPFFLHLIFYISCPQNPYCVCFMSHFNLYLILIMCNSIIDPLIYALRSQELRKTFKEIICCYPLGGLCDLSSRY
H9c2 TAG inh: inhibitors of triacylglycerol accumulation, primary screen, cell-based, uHTS, fluorescence, H9c2 | H9c2 cells, Nile Red lipid (TAG) fluorescence; cells loaded with 200 µM oleic acid | AID 651582, 2012 | inhibition, % at 12.5 µM | 230,000 tested, 0.66% active;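 active means pattern-corrected inhibition of lipid staining of at least 50% with the nuclear-stain viability signal not falling by more than 50%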;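 further: 0% = DMSO wells and 100% = triacsin C control wells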
GalR3 antag: GalR3 antagonists in HEK293 cells, primary screen, cell-based, fluorescence readout; 360,000 tested, 0.44% active; AID 651719, 2012; inhibition, % at 3 µM; HEK293 GalR3-CNG cAMP membrane potential fluorescence; galR3 body fused to GalR1 C-terminus;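 active means inhibition above the screen-wide average plus 3 SD, cut at about 13% in these data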;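 further: forskolin and galanin both at EC90 stimulate the cells; cAMP rise reported by CNG channel membrane potential dye signal; 0% = forskolin plus galanin with DMSO and 100% = forskolin alone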
Target sequence (O60755 1-299 limits assumed): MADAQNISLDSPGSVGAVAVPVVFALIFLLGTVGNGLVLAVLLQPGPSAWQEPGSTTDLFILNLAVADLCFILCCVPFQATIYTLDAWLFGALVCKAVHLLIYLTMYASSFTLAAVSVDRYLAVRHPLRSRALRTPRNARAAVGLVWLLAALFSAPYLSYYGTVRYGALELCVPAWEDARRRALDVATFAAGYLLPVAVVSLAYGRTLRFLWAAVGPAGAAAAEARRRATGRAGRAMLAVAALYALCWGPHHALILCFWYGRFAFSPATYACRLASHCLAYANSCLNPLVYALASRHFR
Efflux pump mplx: inhibitors of Candida efflux pumps in yeast, primary screen, S. cerevisiae, Nile Red, multiplex; 330,000 tested, 0.44% active; S. cerevisiae Candida pump triplex; inhibition, % at 10 µM;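 active means plate passing quality check with inhibition over a set limit, or well fluorescence over plate mean plus 4 SD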;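 further: Nile Red retained in pooled yeast measured as flow cytometry median fluorescence; 0% = buffer negative control and 100% = Enniatin B positive control; higher means more Nile Red kept so more efflux inhibition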
MC4R antag cAMP: MC4R antagonists of cAMP signaling, primary screen, cell-based, TR-FRET, antagonist arm of biased-ligand search | Melanocortin receptor 4 (Homo sapiens), P32245 | MC4R-expressing cells, MTII-stimulated cAMP, LANCE TR-FRET | inhibition, % at 6.5 µM | 360,000 tested, 0.48% active | AID 540295, 2011;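 active means inhibition above its plate's cutoff, the mean of tested wells on that plate plus 3 SD, cut at about 29% in these data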;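 further: 0% = Melanotan II alone and 100% = Melanotan II plus saturating MCL0020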
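Material: human MC4R-expressing U2OS cells. Probe or stimulus: Melanotan II challenge. Dosing: 6.5 µM single dose. Times: 30-min compound, 1-h challenge, 1-h detection, room temperature. Technique: TR-FRET with Eu-cAMP and labeled anti-cAMP, 671 nm. Replication: singlicate.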
Calb FLC: C. albicans growth inhibition with fluconazole, primary screen, CaCi-2 strain, Alamar Blue fluorescence. AID 1979, 2009. C. albicans CaCi-2 + fluconazole, 48 h. growth inhibition, % (concentration not given with the values). 300,000 tested, 0.57% active;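 active means growth inhibition above about 58% in most replicates, limit read from the data, passing the limit was not always enough; inconclusive means exactly half the replicates above a set limit; inactive means most replicates below a set limit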;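 further: all wells also contain fluconazole at 8 µg/ml as a sub-toxic cotreatment; 0% = median of DMSO wells and 100% = median of geldanamycin control wells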
cAMP nonselect: nonselective cAMP signaling inhibitors, parental cells, counter-screen for MC4R biased antagonist project, cell-based, TR-FRET, U2OS, forskolin, triplicate. shares compounds with MC4R antag cAMP. LANCE TR-FRET. inhibition, % at 6.5 µM. 1,600 tested, 26% active;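 active means mean inhibition over triplicates above the low-control well mean plus 3 SD, set per campaign, cut at about 13% in these data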;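 further: signal is single emission at 671 nm which falls as cellular cAMP rises; 0% = forskolin-stimulated wells and 100% = buffer without forskolin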
MC4R cAMP antag: MC4R cAMP antagonists, retest, confirmation, cell-based, TR-FRET | shares compounds with MC4R antag cAMP | MC4R-expressing cells, MTII-stimulated cAMP | inhibition, % at 6.5 µM | 1,600 tested, 27% active; in the data active means inhibition above about 29%;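 further: 0% = agonist stimulated wells alone and 100% = agonist stimulated wells plus saturating reference antagonist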
* marks the source's active call; other numbers are inactive results. The list is not random: actives were taken first. Their share in the collection is about 2.9%.

Results for CCc1ccc2c(c1)NC(=O)C2(C)Cc1ccccc1 (stereo not given) ?
MC4R barr agon: 3; H9c2 TAG inh: 4; GalR3 antag: -8; MC4R antag cAMP: -1

How did O=C(CN1CCCN(Cc2ccc(F)cc2Cl)C1=O)NC1CCCCCCC1 do in these assays?
MC4R barr agon: 1; GalR3 antag: -7; Efflux pump mplx: 0; MC4R antag cAMP: 6; Calb FLC: -14

How did COC(=O)CNC(c1ccccc1)c1cc(Br)ccc1N (stereo not given) do in these assays?
MC4R barr agon: 2; H9c2 TAG inh: -13; GalR3 antag: -1; Efflux pump mplx: 0; MC4R antag cAMP: 31*; Calb FLC: 20; cAMP nonselect: -1; MC4R cAMP antag: 3

What do the screens show for `CCOc1ccc2c(ccc(/C=C/c3cc(C)c4cccnc4c3O)[n+]2C)c1`?
MC4R barr agon: 1; H9c2 TAG inh: -26; MC4R antag cAMP: 50*; cAMP nonselect: -9; MC4R cAMP antag: 38*

Results for Cn1c(SCC(=O)Nc2cccc(F)c2)nnc1-c1cc2ccccc2o1 ?
MC4R barr agon: 8; H9c2 TAG inh: 18; GalR3 antag: -2; Efflux pump mplx: 0; MC4R antag cAMP: 31*; Calb FLC: -1; cAMP nonselect: 4; MC4R cAMP antag: 3

How did CCN1C(=O)C2(C(C(=O)c3cc4ccccc4o3)=C(O)C(=O)N2CCCN2CCOCC2)c2ccccc21 (stereo not given) do in these assays?
MC4R barr agon: -2; H9c2 TAG inh: 1; GalR3 antag: -5; Efflux pump mplx: 0; MC4R antag cAMP: 42*; Calb FLC: -26; cAMP nonselect: 22*; MC4R cAMP antag: 50*

What do the screens show for `COc1cc(NC(=O)C2=C(N3CCOCC3)/C(=C/c3ccc(Cl)cc3)CC2)cc(OC)c1OC`?
MC4R barr agon: 0; GalR3 antag: -1; Efflux pump mplx: 0; MC4R antag cAMP: 29*; Calb FLC: -2; cAMP nonselect: 0; MC4R cAMP antag: 5

How did COc1ccc(OC)c(CCNC(=O)C(C)n2nc(C)c3c(C)n(-c4ccccc4)nc3c2=O)c1 (stereo not given) do in these assays?
MC4R barr agon: 1; GalR3 antag: -3; Efflux pump mplx: 0; MC4R antag cAMP: 17; Calb FLC: -2

How did O=C(N[C@H](C(=O)N1CCC[C@H]1C(=O)NC1CCCC1)c1ccccc1)c1ccc(Cl)c(Cl)c1 do in these assays?
GalR3 antag: -8

What do the screens show for `Cc1ccc(S(=O)(=O)NC2CCCc3ccccc32)cc1C` (stereo not given)?
MC4R barr agon: 4; H9c2 TAG inh: 20; GalR3 antag: -7; Efflux pump mplx: 0; MC4R antag cAMP: 31*; Calb FLC: 3; cAMP nonselect: -1; MC4R cAMP antag: 11

Results for CCCC(=O)OC[C@H]1CN(C2CCCC2)S(=O)(=O)c2c(Oc3ccc(C(C)(C)C)cc3)cccc2O1 ?
GalR3 antag: 3

How did CCOC(=O)CSc1nc2ccc(Nc3nc(N4CCOCC4)nc(N4CCOCC4)n3)cc2s1 do in these assays?
MC4R barr agon: -1; H9c2 TAG inh: 7; GalR3 antag: 1; Efflux pump mplx: 0; MC4R antag cAMP: 30*; Calb FLC: 16; cAMP nonselect: -16; MC4R cAMP antag: 27

What do the screens show for `O=C(CN1C(=O)c2cccc([N+](=O)[O-])c2C1=O)N1CCc2ccccc2C1`?
MC4R barr agon: 0; H9c2 TAG inh: -21; GalR3 antag: -8; MC4R antag cAMP: 25

Results for CC(C)(C)OC(=O)C[C@@H]1C/C=C\C[C@@H](CC(=O)N(CCO)Cc2ccccc2)C(=O)N[C@@H](c2ccccc2)COC1=O ?
MC4R barr agon: -2; H9c2 TAG inh: 20; GalR3 antag: -3; Efflux pump mplx: 1; MC4R antag cAMP: 7

How did C[C@H]1CN([C@@H](C)CO)S(=O)(=O)c2ccc(Br)cc2O[C@H]1CN(C)C(=O)Cc1ccncc1 do in these assays?
GalR3 antag: -6

What do the screens show for `CCN(CC)S(=O)(=O)c1ccc(Cl)c(C(=O)OC2CC(C)OC2=O)c1` (stereo not given)?
MC4R barr agon: 2; GalR3 antag: -2; Efflux pump mplx: 0; MC4R antag cAMP: 40*; Calb FLC: 3; cAMP nonselect: 9; MC4R cAMP antag: 20

How did CC(OC(=O)/C(C#N)=C/c1ccc(N(C)C)cc1)C(=O)NCc1ccco1 (stereo not given) do in these assays?
MC4R barr agon: -2; H9c2 TAG inh: -1; GalR3 antag: -7; Efflux pump mplx: 0; MC4R antag cAMP: 73*; cAMP nonselect: 41*; MC4R cAMP antag: 78*

What do the screens show for `CC1(C(=O)NS(=O)(=O)C2CC2)CCN(C(=O)c2cc(F)cc(F)c2)C1` (stereo not given)?
MC4R barr agon: 0; H9c2 TAG inh: 11; GalR3 antag: 2; MC4R antag cAMP: -4

Results for CC(C)CC(N)c1csc(Nc2ncccn2)n1 (stereo not given) ?
MC4R barr agon: 0; H9c2 TAG inh: 6; GalR3 antag: -4; MC4R antag cAMP: -2

How did O=C(Nc1ccc(CN2CCOCC2)cc1)c1ccc(Cl)cc1 do in these assays?
MC4R barr agon: 1; GalR3 antag: -5; Efflux pump mplx: 0; MC4R antag cAMP: 7; Calb FLC: 22

How did CC1CN(S(=O)(=O)c2ccc(C(=O)N3c4ccccc4CC3C)cc2)CC(C)O1 (stereo not given) do in these assays?
MC4R barr agon: -1; H9c2 TAG inh: -3; GalR3 antag: -4; Efflux pump mplx: 0; MC4R antag cAMP: 29*; cAMP nonselect: -2; MC4R cAMP antag: -18

How did Cn1nc([N+](=O)[O-])nc1Sc1cccc2cccnc12 do in these assays?
MC4R barr agon: 0; H9c2 TAG inh: 105; GalR3 antag: -5; Efflux pump mplx: 0; MC4R antag cAMP: 30*; Calb FLC: -1; cAMP nonselect: 8; MC4R cAMP antag: 3

Results for O=C(COC(=O)c1cnc(Cl)c(Cl)c1)NCc1cccs1 ?
MC4R barr agon: -2; GalR3 antag: -5; Efflux pump mplx: 0; MC4R antag cAMP: 36*; Calb FLC: -6; cAMP nonselect: 22*; MC4R cAMP antag: 35*

Results for CCS(=O)(=O)N(C)C[C@@H]1OCc2ccccc2-c2c(n(C)c3ccccc23)C(=O)N([C@H](C)CO)C[C@@H]1C ?
GalR3 antag: -2
